In article PMC4981430 (Neuropharmacology, 2016):
Read-outs that look alike come from different tables or passages of the source.

What was measured:
[1] = tested on: recombinant α2β3γ2 GABAARs; settings: cited from earlier work; for Potentiation of recombinant α2β3γ2 GABAARs, relative to chlordiazepoxide: % of that of chlordiazepoxide, ref Atack et al.
α1β2γ2 GABAARs [2] = target: T1, α1β2γ2 GABAARs (Rattus norvegicus, UniProt P18508+P62813); experiment: Whole-cell patch-clamp, potentiation of GABA; type: cell-based; settings: for Emax: HEK293, read-out: Electrophysiology Emax (potentiation)
α2β3γ2 GABAARs [3] = target: T2, α2β3γ2 GABAARs (Rattus norvegicus, UniProt P18508+P23576); experiment: Whole-cell patch-clamp, potentiation of GABA; type: cell-based; settings: for Emax: HEK293, read-out: Electrophysiology Emax (potentiation)
α3β3γ2 GABAARs = α3β3γ2 GABAARs (Rattus norvegicus, UniProt P18508+P20236); experiment: Whole-cell patch-clamp, potentiation of GABA; type: cell-based
α5β2γ2 GABAARs = α5β2γ2 GABAARs (Rattus norvegicus, UniProt P18508+P19969); experiment: Whole-cell patch-clamp, potentiation of GABA; type: cell-based; settings: for Emax: HEK293, read-out: Electrophysiology Emax (potentiation)
[4] = tested on: α1β2γ2, α2β3γ2, α3β3γ2 and α5β2γ2 GABAARs; experiment: Whole-cell patch-clamp in HEK293 cells, statements across the GABAAR subtypes; type: cell-based, rat; settings: up to 3 μM for DZP, and 20 μM for CBZ and NDMC
[5] = tested on: CCI model of neuropathic pain, mechanical hyperalgesia; experiment: Mechanical hyperalgesia; type: in vivo, mouse; settings: GABAAR α1(H→R) point-mutated mice, von-Frey filament stimulation, p.o.
Outline: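 Left sciatic nerve constricted proximal to the trifurcation with three loose 5-0 silk ligatures. Mice 7–10 weeks old, both sexes, wild-type or α1(H→R) point-mutated, tested blinded 7–14 days later. Dosing p.o. as a suspension in 0.9% saline/1% Tween80. Paw withdrawal threshold measured with electronic von Frey filament #7, 3–4 readings per time point. Expressed as %MPE using pre-CCI and pre-drug thresholds.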

[6] = tested on: locomotor activity of mice; experiment: Locomotor activity in the open field test; type: in vivo, mouse
α1β2γ2 GABAARs [7] = target: T1, α1β2γ2 GABAARs; experiment: [3H]flunitrazepam binding to membranes of transfected HEK293 cells, α1β2γ2
α2β3γ2 GABAARs [8] = target: T2, α2β3γ2 GABAARs; experiment: [3H]flunitrazepam binding to membranes of transfected HEK293 cells, α2β3γ2
human GABAARs = human GABAARs in Xenopus laevis oocytes; ref Hammer et al., 2015; cited from earlier work

α5β2γ2 GABAARs, sequence (P19969 32-464 limits assumed): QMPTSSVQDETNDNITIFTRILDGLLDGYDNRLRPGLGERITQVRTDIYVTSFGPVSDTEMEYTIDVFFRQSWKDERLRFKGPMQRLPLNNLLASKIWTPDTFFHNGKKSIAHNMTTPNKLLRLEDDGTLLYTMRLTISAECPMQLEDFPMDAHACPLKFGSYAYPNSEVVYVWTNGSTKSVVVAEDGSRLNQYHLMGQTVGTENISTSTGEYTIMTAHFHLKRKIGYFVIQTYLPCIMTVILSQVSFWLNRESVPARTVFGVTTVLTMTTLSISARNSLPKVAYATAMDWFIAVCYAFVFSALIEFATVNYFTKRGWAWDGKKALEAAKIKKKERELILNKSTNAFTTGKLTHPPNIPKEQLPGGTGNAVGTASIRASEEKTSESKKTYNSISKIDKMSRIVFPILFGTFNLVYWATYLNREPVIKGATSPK
α5β2γ2 GABAARs, sequence (P63138 25-474 partner limits assumed): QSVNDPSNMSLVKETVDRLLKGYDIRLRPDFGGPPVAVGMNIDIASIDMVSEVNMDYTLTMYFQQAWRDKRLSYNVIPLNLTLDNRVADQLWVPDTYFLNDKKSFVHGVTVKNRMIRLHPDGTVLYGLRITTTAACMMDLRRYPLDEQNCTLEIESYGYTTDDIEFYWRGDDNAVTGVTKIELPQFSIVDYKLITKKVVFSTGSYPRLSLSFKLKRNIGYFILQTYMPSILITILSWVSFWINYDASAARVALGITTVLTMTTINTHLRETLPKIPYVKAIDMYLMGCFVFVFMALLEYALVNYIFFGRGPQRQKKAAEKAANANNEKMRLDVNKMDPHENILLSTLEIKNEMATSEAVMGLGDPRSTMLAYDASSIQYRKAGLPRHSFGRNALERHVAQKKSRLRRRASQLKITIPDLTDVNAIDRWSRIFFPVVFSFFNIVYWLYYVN
α5β2γ2 GABAARs, sequence (P18508 39-466): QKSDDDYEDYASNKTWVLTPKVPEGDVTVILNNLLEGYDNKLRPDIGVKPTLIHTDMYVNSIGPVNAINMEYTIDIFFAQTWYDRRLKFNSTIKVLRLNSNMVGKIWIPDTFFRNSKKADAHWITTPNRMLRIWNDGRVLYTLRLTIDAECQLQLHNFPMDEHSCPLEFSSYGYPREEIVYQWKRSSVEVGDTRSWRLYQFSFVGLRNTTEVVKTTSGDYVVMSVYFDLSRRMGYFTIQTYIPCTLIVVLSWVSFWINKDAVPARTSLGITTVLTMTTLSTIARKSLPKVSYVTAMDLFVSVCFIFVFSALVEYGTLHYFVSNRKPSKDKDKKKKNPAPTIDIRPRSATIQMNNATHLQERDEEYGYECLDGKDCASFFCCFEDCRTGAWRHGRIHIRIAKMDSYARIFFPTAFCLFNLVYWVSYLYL
T2 sequence (P23576 29-451): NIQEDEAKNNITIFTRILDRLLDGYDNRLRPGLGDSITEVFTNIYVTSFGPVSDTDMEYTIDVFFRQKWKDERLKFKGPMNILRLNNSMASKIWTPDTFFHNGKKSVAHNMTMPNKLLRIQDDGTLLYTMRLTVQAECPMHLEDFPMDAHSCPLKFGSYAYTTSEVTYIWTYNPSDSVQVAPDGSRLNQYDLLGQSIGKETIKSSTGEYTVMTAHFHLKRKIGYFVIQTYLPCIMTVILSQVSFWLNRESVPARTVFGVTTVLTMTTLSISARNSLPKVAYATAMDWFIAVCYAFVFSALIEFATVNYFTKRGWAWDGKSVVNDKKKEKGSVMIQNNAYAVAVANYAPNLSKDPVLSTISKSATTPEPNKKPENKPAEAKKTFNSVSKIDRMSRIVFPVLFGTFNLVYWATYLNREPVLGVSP
T2 sequence (P63079 26-473 partner): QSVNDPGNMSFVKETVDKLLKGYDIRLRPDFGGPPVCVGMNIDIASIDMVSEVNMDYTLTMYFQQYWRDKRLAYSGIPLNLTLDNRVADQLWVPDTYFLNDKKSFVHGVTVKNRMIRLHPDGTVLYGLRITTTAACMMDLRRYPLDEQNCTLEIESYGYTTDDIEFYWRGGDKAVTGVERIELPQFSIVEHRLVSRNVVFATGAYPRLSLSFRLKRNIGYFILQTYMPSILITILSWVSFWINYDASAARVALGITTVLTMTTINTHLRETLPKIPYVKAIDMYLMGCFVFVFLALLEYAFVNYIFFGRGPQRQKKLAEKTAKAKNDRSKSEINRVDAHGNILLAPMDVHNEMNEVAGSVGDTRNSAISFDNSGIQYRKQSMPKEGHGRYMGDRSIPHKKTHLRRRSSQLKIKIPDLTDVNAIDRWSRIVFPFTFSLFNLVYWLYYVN
T2 sequence (P18508 39-466): as the sequence (P18508 39-466) above
T1 sequence (P62813 28-455): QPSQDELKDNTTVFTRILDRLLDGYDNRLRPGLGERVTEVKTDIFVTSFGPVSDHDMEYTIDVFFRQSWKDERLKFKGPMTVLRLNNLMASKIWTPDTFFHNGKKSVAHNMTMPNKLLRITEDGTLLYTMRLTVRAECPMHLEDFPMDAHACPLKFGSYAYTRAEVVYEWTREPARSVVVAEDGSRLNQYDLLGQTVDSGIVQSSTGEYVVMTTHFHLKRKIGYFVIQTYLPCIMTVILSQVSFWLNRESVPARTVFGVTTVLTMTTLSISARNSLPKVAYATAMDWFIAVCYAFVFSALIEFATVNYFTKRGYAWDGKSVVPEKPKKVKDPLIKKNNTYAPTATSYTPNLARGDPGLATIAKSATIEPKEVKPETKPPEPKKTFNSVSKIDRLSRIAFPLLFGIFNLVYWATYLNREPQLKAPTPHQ
T1 sequence (P63138 25-474 partner limits assumed): as the sequence (P63138 25-474 partner limits assumed) above
T1 sequence (P18508 39-466): as the sequence (P18508 39-466) above
α3β3γ2 GABAARs, sequence (P20236 29-493): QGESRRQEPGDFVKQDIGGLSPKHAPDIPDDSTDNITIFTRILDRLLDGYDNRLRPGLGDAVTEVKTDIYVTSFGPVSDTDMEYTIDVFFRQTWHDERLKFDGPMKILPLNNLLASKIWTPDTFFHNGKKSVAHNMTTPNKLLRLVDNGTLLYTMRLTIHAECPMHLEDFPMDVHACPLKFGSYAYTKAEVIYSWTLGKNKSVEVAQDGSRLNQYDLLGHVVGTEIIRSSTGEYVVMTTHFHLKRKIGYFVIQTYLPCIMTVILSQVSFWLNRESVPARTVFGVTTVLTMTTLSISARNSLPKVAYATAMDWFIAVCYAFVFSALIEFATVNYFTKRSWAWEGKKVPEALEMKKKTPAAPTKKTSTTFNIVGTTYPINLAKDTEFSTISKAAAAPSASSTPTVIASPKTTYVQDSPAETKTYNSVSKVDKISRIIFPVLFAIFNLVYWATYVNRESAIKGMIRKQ
α3β3γ2 GABAARs, sequence (P63079 26-473 partner): as the sequence (P63079 26-473 partner) above
α3β3γ2 GABAARs, sequence (P18508 39-466): as the sequence (P18508 39-466) above

Cn1ncnc1COc1nn2c(-c3cc(F)ccc3F)nnc2cc1C(C)(C)C [L-838,417]
Potentiation of recombinant α2β3γ2 GABAARs ([1]; ref McKernan et al., 2000): about 40%

CN1C(=O)CN=C(c2ccccc2)c2cc(Cl)ccc21 [DZP, diazepam]
Emax (α1β2γ2 GABAARs [2]): 141 ± 17% | Emax (α2β3γ2 GABAARs [3]): 123 ± 11% | Electrophysiology Emax (potentiation) (α3β3γ2 GABAARs; α3β3γ2, GABA at EC10, mean ± SD): 227 ± 15% | Emax (α5β2γ2 GABAARs): 100 ± 6.4% | Direct activation of GABAAR currents [4]: did not directly activate GABAAR currents | ED50 antihyperalgesia [5]: 3.4 ± 1.3 mg/kg | Dose at which reduction in locomotor activity reached statistical significance ([6]; 129X1/SvJ mice, p.o., 72-120 min): ≥ 10 mg/kg | Effect on locomotor activity ([6]; C57BL/6J mice, 3, 10 and 30 mg kg−1 p.o., 72-120 min): dose-dependent reduction in locomotor activity | Dose at which reduction in locomotor activity reached statistical significance ([6]; C57BL/6J mice, p.o., 72-120 min): 1 mg/kg | Effect on locomotor activity in HRRR mice ([6]; HRRR triple point-mutated mice (only α1GABAARs BDZ-sensitive), 3–10 mg kg−1 p.o.): completely suppressed | Effect on locomotor activity in RHRR mice ([6]; RHRR triple point-mutated mice (only α2GABAARs BDZ-sensitive), p.o.): increased locomotion | Dose reducing locomotor activity in RRRR mice ([6]; quadruple point-mutated RRRR mice, p.o.): ≥ 30 mg/kg | ED50 sedation ([6]; triple (H→R) point-mutated mice, only α1GABAARs BDZ-sensitive, p.o.): 0.59 ± 0.08 mg/kg

CCn1ncnc1COc1nn2c(-c3ccccc3F)nnc2cc1C(C)(C)C [TPA023, 7-(1,1-Dimethylethyl)-6-(2-ethyl-2H-1,2,4-triazol-3-ylmethoxy)-3-(2-fluor ophenyl)-1,2,4-triazolo[4,3-b]pyridazine]
Potentiation of recombinant α2β3γ2 GABAARs, relative to chlordiazepoxide [1]; 2006: 11%

CN1C(=O)CC(=O)N(c2ccccc2)c2cc(Cl)ccc21 [CBZ, clobazam]
IC50 (α1β2γ2 GABAARs [7]): 430 ± 130 nM | IC50 (α2β3γ2 GABAARs [8]): 390 ± 80 nM | EC50 (α1β2γ2 GABAARs [2]): 610 ± 200 nM | Emax (α1β2γ2 GABAARs [2]): 171 ± 17% | EC50 (α2β3γ2 GABAARs [3]): 390 ± 190 nM | Emax (α2β3γ2 GABAARs [3]): 134 ± 16% | α2/α1 selectivity (α2β3γ2 GABAARs [3]; determined as Emax(α2)/Emax(α1)): 0.78 ± 0.12 | EC50 (α3β3γ2 GABAARs): 1100 ± 320 nM | EC50 (α5β2γ2 GABAARs): 500 ± 120 nM | Emax (α5β2γ2 GABAARs): 157 ± 11% | Direct activation of GABAAR currents [4]: did not directly activate GABAAR currents | α2/α1 selectivity ratio (human GABAARs): 1.02 ± 0.05

CC(C)(O)c1cnn2c(-c3ccc(F)c(-c4c(F)cccc4C#N)c3)cnc2n1 [TPA023B]
Potentiation of recombinant α2β3γ2 GABAARs, relative to chlordiazepoxide [1]; 2011: 38%
